Measurements reported in ChEMBL document CHEMBL4699606, “New type of anti-influenza agents based on benzo[d][1,3]dithiol core” (Bioorg Med Chem Lett, 2020).
Calls of active or inactive are those of the source. The calls are words filed in the database; no cut-off is given here.

What was measured:
[1] = Antiviral activity against Influenza A virus (A/California/07/09(H1N1))pdm09 infected in MDCK cells assessed as reduction in viral replication preincubated with compound for 1 hr followed by viral infection and measured after viral cultivation for 48 hrs by hemagglutination test; format: functional, cell-based, Influenza A virus (A/California/07/2009(H1N1))
[2] = Cytotoxicity against dog MDCK cells assessed as reduction in cell viability by MTT assay; format: cell-based, Canis lupus familiaris
[3] = Selectivity index, ratio of CC50 for dog MDCK cells to IC50 for Influenza A virus (A/California/07/09(H1N1)) pdm09 infected in MDCK cells; format: toxicity, cell-based; details: read-out: Ratio CC50/IC50
MDCK = experiment: Antiviral activity against Influenza A virus (A/California/07/09(H1N1))pdm09 infected in MDCK cells assessed as suppression of viral replication at early stage of viral cycle after 2 hpi by time of addition assay; format: functional, cell-based; details: Influenza A virus (A/California/07/2009(H1N1)), time 2.0 hrs
Method in brief: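 Time-of-addition study in MDCK cells. Compound added at set times relative to infection (time 0 = moment of infection). Read-out was the infectious activity of viral progeny, assayed in MDCK cells.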

[4] = test system: Influenza A virus (A/California/07/2009(H1N1)); experiment: Inhibition of Influenza A virus (A/California/07/09(H1N1))pdm09 hemagglutinin receptor binding activity
[5] = test system: Influenza A virus (A/California/07/2009(H1N1)); experiment: Anti-membranotropic activity against Influenza A virus (A/California/07/09(H1N1))pdm09 hemagglutinin assessed as inhibition of HA-driven chicken erythrocytes membrane fusion incubated for 30 mins by fusogenic activity assay
Method in brief: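 Compound mixed with virus and held 30 min at room temperature, then combined with 0.75% chicken erythrocytes at +4 °C. Fusion was triggered with MES buffer at pH 5.0. After erythrocytes sedimented, haemoglobin released by membrane lysis was read as optical density at 405 nm.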

O=C(CCN1CCCC1)Nc1cc(C(F)(F)F)cc2sc(=O)sc12
IC50 [1]: 6 µM | CC50 [2]: 75 µM | selectivity ratio [3]: 12

O=C(Nc1cc(C(F)(F)F)cc2sc(=O)sc12)C(F)(F)F
IC50 [1]: 0.2 µM | CC50 [2]: 2.2 µM | selectivity ratio [3]: 12

NC(=O)c1ncn([C@@H]2O[C@H](CO)[C@@H](O)[C@H]2O)n1 [RIBAVIRIN]
IC50 [1]: 44 µM | CC50 [2]: > 2130 µM | selectivity ratio [3]: 48

O=C(CN1CCCC1)Nc1cc(C(F)(F)F)cc2sc(=O)sc12
IC50 [1]: 191 µM | CC50 [2]: > 829 µM | selectivity ratio [3]: 4

O=C(CCN1CCOCC1)Nc1cc(C(F)(F)F)cc2sc(=O)sc12
IC50 [1]: 9 µM | CC50 [2]: 104 µM | selectivity ratio [3]: 11

O=C(CN1CCCCC1)Nc1cc(C(F)(F)F)cc2sc(=O)sc12
IC50 [1]: 18 µM | CC50 [2]: 532 µM | selectivity ratio [3]: 29 | Activity (MDCK): Active | inhibition [4]: inactive | inhibition [5]: Dose-dependent effect

CC(N)C12CC3CC(CC(C3)C1)C2 (stereo not given) [RIMANTADINE]
IC50 [1]: 41 µM | selectivity ratio [3]: 9

Nc1cc(C(F)(F)F)cc2sc(=O)sc12
IC50 [1]: 19 µM | CC50 [2]: 212 µM | selectivity ratio [3]: 11

CC(=O)Nc1cc(C(F)(F)F)cc2sc(=O)sc12
IC50 [1]: 38 µM | CC50 [2]: 95 µM | selectivity ratio [3]: 3

O=C(CCN1CCCCC1)Nc1cc(C(F)(F)F)cc2sc(=O)sc12
IC50 [1]: > 28.2 µM | CC50 [2]: 34 µM | selectivity ratio [3]: 1

O=C(CN1CCOCC1)Nc1cc(C(F)(F)F)cc2sc(=O)sc12
IC50 [1]: 5 µM | CC50 [2]: 13 µM | selectivity ratio [3]: 3
